# Results as given in ChEMBL document CHEMBL5126583, “Cytotoxicity of cinchona alkaloid organocatalysts against MES-SA and MES-SA/Dx5 multidrug-resistant uterine sarcoma cell lines” (Bioorg Med Chem, 2022).
# The source made the active and inactive calls. The rule behind the calls is not given here.
# Legend:
# [1] = system: MES-SA; assay: Cytotoxicity against human MES-SA cells assessed as cell growth inhibition incubated for 144 hrs by fluorescence microplate reader assay; format: functional, cell-based
# Outline: (§1)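 MES-SA (mCherry) and doxorubicin-selected Dx5 (eGFP; pretreated with 500 nM doxorubicin to keep P-gp expression) co-cultured, 1250 cells each per well, settled overnight. Serial dilutions added, 144 h incubation. Viability read by fluorescence (mCherry ex 585/em 610 nm; eGFP ex 485/em 510 nm). IC50 by automated curve evaluation; two-sided unpaired t-test.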
# [2] = system: MES-SA/Dx5; assay: Cytotoxicity against multidrug resistance human MES-SA/Dx5 cells assessed as cell growth inhibition incubated for 144 hrs by fluorescence microplate reader assay; format: functional, cell-based; settings: MES-SA/Dx5, 144 h; outline: as §1
# [3] = Resistance ratio of IC50 for cytotoxicity against multidrug resistance human MES-SA/Dx5 cells to IC50 for cytotoxicity against human MES-SA cells; format: functional
# [4] = system: MES-SA; assay: Cytotoxicity against human MES-SA cells assessed as cell growth inhibition incubated for 144 hrs in presence of P-gp inhibitor Tariquidar by fluorescence microplate reader assay; format: functional, cell-based
# Outline: (§2)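 Co-culture of fluorescent MES-SA (mCherry) and Dx5 (eGFP, doxorubicin 500 nM pretreated) exposed to serial dilutions plus 0.4 µM tariquidar for 144 h. Per-line fluorescence read-out gave IC50. Resistance ratio = IC50 Dx5 / IC50 MES-SA; significance by two-sided unpaired t-test.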
# [5] = system: MES-SA/Dx5; assay: Cytotoxicity against multidrug resistance human MES-SA/Dx5 cells assessed as cell growth inhibition incubated for 144 hrs in presence of P-gp inhibitor Tariquidar by fluorescence microplate reader assay; format: functional, cell-based; settings: MES-SA/Dx5, 144 h; outline: as §2
# [6] = Resistance ratio of IC50 for cytotoxicity against multidrug resistance human MES-SA/Dx5 cells in presence of P-gp inhibitor Tariquidar to IC50 for cytotoxicity against human MES-SA cells in presence of P-gp inhibitor Tariquidar; format: functional; outline: as §2
# [7] = system: MES-SA/Dx5; assay: Inhibition of P-gp in multidrug resistance human MES-SA/Dx5 cells assessed as inhibition of calcein-AM efflux at 20 uM incubated for 15 mins by calcein-AM staining based flow cytometry analysis
# [8] = system: MES-SA/Dx5; assay: Cytotoxicity against multidrug resistance human MES-SA/Dx5 cells assessed as reduction on calcein accumulation by measuring cell distribution at 20 uM incubated for 15 mins by calcein-AM staining based flow cytometry analysis; format: functional; design: scale not given: the % may be the effect or the level left; settings: 0.25 h
# Outline: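 Non-fluorescent Dx5 cells, 250 000 per tube, washed in serum-free DMEM, preincubated 5 min at 37 °C with compound at 20 µM. Calcein-AM then added (250 nM final) for 10 min more. Stopped with ice-cold PBS and kept on ice. Calcein fluorescence measured by flow cytometry, TO-PRO-3 live/dead gating. Controls: 20 µM verapamil, medium only.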
# [9] = system: MES-SA/Dx5; assay: Cytotoxicity against multidrug resistance human MES-SA/Dx5 cells assessed as inhibition of calcein-AM efflux at 20 uM incubated for 15 mins in presence of metal chelator EDTA by calcein-AM staining based flow cytometry analysis; format: functional, cell-based
# Outline: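 Calcein accumulation in non-fluorescent Dx5 cells, 250 000 per tube, with every step from preincubation to measurement in PBS containing 1 µM EDTA. Cells preincubated 5 min with 20 µM compound, then 250 nM calcein-AM for 10 min at 37 °C. Read by flow cytometry with TO-PRO-3 live/dead stain. Controls: verapamil 20 µM, no inhibitor.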
Compound,IC50 [1] [µM],IC50 [2] [µM],Ratio IC50 [3],IC50 [4] [µM],IC50 [5] [µM],Ratio IC50 [6],Activity [7],Activity [8] [%],Activity [9]
C=C[C@H]1CN2CC[C@H]1C[C@H]2[C@@H](Nc1c(Nc2cc(C(F)(F)F)cc(C(F)(F)F)c2)c(=O)c1=O)c1ccnc2ccc(OC)cc12,4.2,12,3,4.9,2.7,0.5,Active,–,–
CC[C@H]1CN2CC[C@H]1C[C@H]2[C@@H](Nc1c(Nc2cc(C(F)(F)F)cc(C(F)(F)F)c2)c(=O)c1=O)c1ccnc2ccc(OC)cc12,3.6,11,2.9,4.4,2.3,0.5,–,–,–
Oc1c(CN2CCCCC2)ccc2cccnc12,–,–,0.1,–,–,–,–,–,–
C=C[C@H]1CN2CC[C@H]1C[C@H]2[C@@H](N)c1ccnc2ccc(OC)cc12,81,197,2.4,115,121,1,Active,–,–
C#C[C@H]1CN2CC[C@H]1C[C@H]2[C@@H](Nc1c(Nc2cc(C(F)(F)F)cc(C(F)(F)F)c2)c(=O)c1=O)c1ccnc2ccc(OC)cc12,3.9,14,3.7,5.5,2.3,0.4,–,–,–
C#C[C@H]1CN2CC[C@H]1C[C@H]2[C@@H](N)c1ccnc2ccc(OC)cc12,29,161,5.6,30,146,4.9,–,–,–
C=C[C@H]1CN2CC[C@H]1C[C@H]2[C@H](O)c1ccnc2ccc(OC)cc12 [QUININE],93,67,0.7,91,43,0.5,Active,–,–
CC[C@H]1CN2CC[C@H]1C[C@H]2[C@@H](N)c1ccnc2ccc(OC)cc12,80,105,1.3,82,48,0.6,–,–,–
C#C[C@H]1CN2CC[C@H]1C[C@H]2[C@H](O)c1ccnc2ccc(OC)cc12,111,85,0.8,117,79,0.7,–,–,–
C#C[C@H]1CN2CC[C@H]1C[C@H]2[C@@H](NC(=S)Nc1cc(C(F)(F)F)cc(C(F)(F)F)c1)c1ccnc2ccc(OC)cc12,4.2,3.9,0.9,–,–,–,–,–,–
CC[C@H]1CN2CC[C@H]1C[C@H]2[C@@H](NC(=S)Nc1cc(C(F)(F)F)cc(C(F)(F)F)c1)c1ccnc2ccc(OC)cc12,1.3,1.5,1.2,1,0.9,0.8,–,–,–
CC[C@H]1CN2CC[C@H]1C[C@H]2[C@H](O)c1ccnc2ccc(OC)cc12 [HYDROQUININE],48,47,1,–,–,–,–,–,–
CC[C@H]1CN2CC[C@H]1C[C@H]2[C@@H](Nc1c(NCc2ccccc2)c(=O)c1=O)c1ccnc2ccc(OC)cc12,3.1,21,6.6,3.9,3.4,0.9,–,53.1,Active
CC[C@H]1CN2CC[C@H]1C[C@H]2[C@@H](Nc1c(NCc2ccccc2)c(=S)c1=S)c1ccnc2ccc(OC)cc12,57,65,1.1,56,50,0.9,Active,–,–
C=C[C@H]1CN2CC[C@H]1C[C@H]2[C@@H](NC(=S)Nc1cc(C(F)(F)F)cc(C(F)(F)F)c1)c1ccnc2ccc(OC)cc12,2.3,2.8,1.2,–,–,–,Active,–,–
COc1cccc2c1C(=O)c1c(O)c3c(c(O)c1C2=O)C[C@@](O)(C(=O)CO)C[C@@H]3O[C@H]1C[C@H](N)[C@H](O)[C@H](C)O1 [DOXORUBICIN],–,–,62.5,–,–,0.8,–,–,–
